Reference: PMC12376074 (Toxicology in vitro : an international journal published in …, 2019)
Where two headings read alike, the source gives them in different places. Blank lines part the entries; values can stand above or below the molecule they belong to.

Legend:
[1] = test system: HepG2 cells overexpressing CYP3A4; experiment: Toxicity of CYP inhibitor to CYP3A4 cells; assay type: cell-based, human; conditions: 30 μM
CYP3A4 = experiment: Western blot of CYP3A4 expression; assay type: cell-based, human; conditions: 30 μM, CYP3A4 overexpressing cells, 48 h
Outline: (§1)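 HepG2 cells overexpressing CYP2C8 or CYP3A4 were co-incubated 48 h with test compound, with or without 30 μM rifampicin or ketoconazole. RIPA lysates (protease inhibitors, 30 min on ice, 12,000g) were BCA-quantified, and 20–60 μg protein was run on 10% SDS-PAGE and blotted to PVDF. Blots were probed with goat polyclonal anti-CYP2C8 or mouse monoclonal anti-CYP3A4, detected by ECL, and quantified against β-actin.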

[2] = test system: HepG2 cells overexpressing CYP2C8; experiment: Toxicity of CYP inhibitor to CYP2C8 cells; assay type: cell-based, human; conditions: 30 μM
CYP2C8 = experiment: Western blot of CYP2C8 expression; assay type: cell-based, human; conditions: 30 μM, CYP2C8 overexpressing cells, 48 h
Outline: as §1

HepG2 cells [3] = experiment: MTT cell viability assay; assay type: cell-based, human; conditions: read-out: IC50 on cell growth
HepG2 cells [4] = experiment: LDH release assay; assay type: cell-based, human; conditions: 48 h, concentrations above the 0.5 IC50
HepG2 cells [5] = experiment: Caspase-3/7 activity measurement; assay type: cell-based, human; conditions: 0.1 IC50, 0.5 IC50 and IC50, 48 h
cleaved caspase-3 = experiment: Western blot of cleaved caspase-3 in HepG2 cells; assay type: cell-based, human; conditions: 48 h
Bcl-2, Mcl-1, Bax = experiment: Western blot of Bcl-2 family proteins in HepG2 cells; assay type: cell-based, human; conditions: 48 h
[6] = test system: phosphorylation of p38, JNK, and ERK1/2; experiment: Western blot of MAPK phosphorylation in HepG2 cells; assay type: cell-based, human; conditions: 48 h
[7] = cited from earlier work
[8] = MTT cell viability assay, CYP vector cells; assay type: cell-based; conditions: human, HepG2/CYP vector cells (empty-vector control), ADQ 1.56–50 μM
[9] = MTT cell viability assay, CYP1A1 cells; assay type: cell-based; conditions: human, HepG2 cells overexpressing CYP1A1
[10] = MTT cell viability assay, CYP1A2 cells; assay type: cell-based; conditions: human, HepG2 cells overexpressing CYP1A2
[11] = MTT cell viability assay, CYP1B1 cells; assay type: cell-based; conditions: human, HepG2 cells overexpressing human CYP1B1
[12] = MTT cell viability assay, CYP2C8 cells; assay type: cell-based; conditions: human, HepG2 cells overexpressing CYP2C8, IC50, CYP2C8 overexpressing cells, ADQ 1.56–50 μM
[13] = MTT cell viability assay, CYP2C19 cells; assay type: cell-based; conditions: human, HepG2 cells overexpressing CYP2C19
[14] = MTT cell viability assay, CYP3A4 cells; assay type: cell-based; conditions: human, HepG2 cells overexpressing CYP3A4, IC50, CYP3A4 overexpressing cells
[15] = MTT cell viability assay, CYP3A5 cells; assay type: cell-based; conditions: human, HepG2 cells overexpressing CYP3A5

Structure (SMILES): CC(=O)N1CCN(c2ccc(OCC3COC(Cn4ccnc4)(c4ccc(Cl)cc4Cl)O3)cc2)CC1 (stereo not shown) [ketoconazole]
- toxicity of the CYP inhibitor to cells [1]: not toxic
- expression level of CYP3A4 (CYP3A4): markedly reduced

- expression level of CYP2C8 (CYP2C8): markedly reduced
Structure (SMILES): CO[C@H]1/C=C/O[C@@]2(C)Oc3c(C)c(O)c4c(O)c(c(/C=N/N5CCN(C)CC5)c(O)c4c3C2=O)NC(=O)/C(C)=C\C=C\[C@H](C)[C@H](O)[C@@H](C)[C@@H](O)[C@@H](C)[C@H](OC(C)=O)[C@@H]1C [rifampicin]
- toxicity of the CYP inhibitor to cells [2]: not toxic

- IC50 (HepG2 cells [3]; HepG2 cells, 1.56–50 μM, 48 h, MTT): 15 µM
- LDH release relative to vehicle control (HepG2 cells [4]): > 4 fold
Structure (SMILES): CCNCc1cc(Nc2ccnc3cc(Cl)ccc23)ccc1O [NADQ, N-desethylamodiaquine]
- caspase-3/7 activity (HepG2 cells [5]): increased the activity of caspase-3/7 in a concentration-dependent manner
- expression level of cleaved caspase-3 (cleaved caspase-3): increase
- expression level of pro-apoptotic member Bax (Bcl-2, Mcl-1, Bax): no change
- expression levels of anti-apoptotic members Bcl-2 and Mcl-1 (Bcl-2, Mcl-1, Bax): no change
- phosphorylation of p38, JNK, and ERK1/2 [6]: markedly increased
- half-life (t1/2) of NADQ relative to ADQ (longer) ([7]; after oral administration of ADQ, ref Laurent et al., 1993, Scarsi et al., 2014): 20- to 50 fold
- Cmax of NADQ in vivo relative to ADQ (higher) ([7]; in vivo, ref Lai et al., 2009): > 20 fold

- IC50 (HepG2 cells [3]; Homo sapiens, HepG2, 48 h): 17.4 µM
Structure (SMILES): CCN(CC)Cc1cc(Nc2ccnc3cc(Cl)ccc23)ccc1O [ADQ, Amodiaquine]
- caspase-3/7 activity (HepG2 cells [5]): increased the activity of caspase-3/7 in a concentration-dependent manner
- expression level of cleaved caspase-3 (cleaved caspase-3): increase
- expression level of pro-apoptotic member Bax (Bcl-2, Mcl-1, Bax): increased
- expression levels of anti-apoptotic members Bcl-2 and Mcl-1 (Bcl-2, Mcl-1, Bax): decreased
- phosphorylation of p38, JNK, and ERK1/2 [6]: no change
- IC50 at 48 h [8]: 17.1 µM
- IC50 at 48 h [9]: 26.4 µM
- IC50 at 48 h [10]: 18.7 µM
- IC50 at 48 h [11]: 25.7 µM
- IC50 at 48 h [12]: 11.7 µM
- IC50 at 48 h [13]: 17.3 µM
- IC50 at 48 h ([14]; ADQ 1.56–50 μM): 14 µM
- IC50 at 48 h ([14]; ADQ 3.13–50 μM, no CYP inhibitor): 14.8 µM
- IC50 at 48 h [15]: 17.1 µM
